For 1 molecule, Activity, IC50 and Stability results are on record in ChEMBL document CHEMBL3414544, “PAINS in the assay: chemical mechanisms of assay interference and promiscuous enzymatic inhibition observed during a sulfhydryl-scavenging HTS” (J Med Chem, 2015).

The target in data set [1] is T1, Lupus La protein (Homo sapiens) (UniProt P05455).
T1 sequence (whole entry): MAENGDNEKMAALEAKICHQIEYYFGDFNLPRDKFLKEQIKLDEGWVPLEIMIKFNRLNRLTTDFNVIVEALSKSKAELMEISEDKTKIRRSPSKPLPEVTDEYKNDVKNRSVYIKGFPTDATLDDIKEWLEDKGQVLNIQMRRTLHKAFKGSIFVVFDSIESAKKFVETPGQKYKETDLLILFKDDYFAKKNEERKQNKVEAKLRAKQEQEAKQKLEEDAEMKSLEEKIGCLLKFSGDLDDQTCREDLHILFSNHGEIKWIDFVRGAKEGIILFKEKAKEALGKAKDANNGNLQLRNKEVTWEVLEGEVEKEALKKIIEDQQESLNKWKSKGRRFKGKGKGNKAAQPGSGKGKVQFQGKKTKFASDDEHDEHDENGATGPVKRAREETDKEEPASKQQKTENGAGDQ
Briefly: Induction of thiol reactivity with La protein (unknown origin) using […] assessed as protein reactivity by ALARM NMR in presence of 20 mM DTT. In outline:
(§1)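 ALARM NMR with recombinant La antigen expressed in E. coli Rosetta, 15N-labelled and 13C-labelled at Leu/Ile δ-methyl and Val γ-methyl groups; protein pre-reduced with 20 mM DTT then dialysed DTT-free under N2.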

Data set [2] in a line: Fluorescence quenching assessed as fluorescence signal reduction at 10 uM after 10 mins. It counts as physicochemical. The gist of the method: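 CPM (20 μM final) and CoA (5 μM final) reacted to completion in assay buffer (stable plateau, usually ~5 min); adduct solution added to wells preplated with compound; shaken 5 min, equilibrated 5 min at room temperature; fluorescence intensity read as percent signal reduction versus DMSO controls. Flagged as quencher at >20% signal reduction at 10 μM final compound.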

The target of data set [3] is T2, Histone acetyltransferase RTT109 (Saccharomyces cerevisiae (strain ATCC 204508 / S288c) (Baker's yeast), UniProt Q07794).
T2 sequence (Q07794 whole entry): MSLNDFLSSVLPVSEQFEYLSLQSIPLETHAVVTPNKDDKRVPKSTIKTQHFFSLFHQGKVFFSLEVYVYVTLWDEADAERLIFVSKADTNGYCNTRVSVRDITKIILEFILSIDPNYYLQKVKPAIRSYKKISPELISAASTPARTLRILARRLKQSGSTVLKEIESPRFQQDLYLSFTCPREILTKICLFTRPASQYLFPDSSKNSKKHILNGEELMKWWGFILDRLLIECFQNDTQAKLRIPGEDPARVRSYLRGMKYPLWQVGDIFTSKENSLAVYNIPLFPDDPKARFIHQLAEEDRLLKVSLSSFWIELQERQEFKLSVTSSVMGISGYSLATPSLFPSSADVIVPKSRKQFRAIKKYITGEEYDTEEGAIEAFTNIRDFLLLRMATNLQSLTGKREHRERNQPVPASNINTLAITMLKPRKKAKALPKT
Briefly: Inhibition of Vps75-stimulated recombinant Saccharomyces cerevisiae histone acetyltransferase Rtt109 using Asf1-dH3-H4 as substrate assessed as coenzyme A production after 45 mins by CPM based HTS assay. Particulars: read-out: IC50. The gist of the method: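 Recombinant Rtt109–Vps75 at 50 nM, with Asf1–dH3–H4 as substrate and acetyl-CoA as acetyl donor. Buffer contained freshly prepared 0.01% Triton X-100. The CoA product was detected by fluorescence of its CPM adduct. Plates had Z′ ≥0.5. IC50 came from a four-parameter variable-slope fit.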

Data set [4] can be described thus: Fluorescence quenching in HTS buffer with 20 uM 7-diethylamino-3-(4'-maleimidyl-phenyl)-4-methylcoumarin assessed as fluorescence signal reduction at 10 uM after 10 mins. It counts as physicochemical.
Data set [5] has as its target T2, Histone acetyltransferase RTT109. Briefly: Inhibition of Vps75-stimulated recombinant Saccharomyces cerevisiae histone acetyltransferase Rtt109 using [3H]-acetyl-CoA assessed as acetate incorporation after 30 mins by liquid scintillation counting. Particulars: read-out: IC50.
Data set [6] in a line: Fluorescence quenching in HTS buffer assessed as fluorescence signal reduction at 10 uM after 10 mins. It counts as physicochemical.
Data set [7] concerns the target Histone acetyltransferase GCN5 (Saccharomyces cerevisiae S288c, UniProt Q03330). Briefly: Inhibition of yeast histone acetyltransferase Gcn5-Ada2-Ada3 complex using tetramer and [3H]-acetyl-CoA assessed as acetate incorporation after 30 mins by liquid scintillation counting. Particulars: read-out: IC50.
In data set [8] the target is Histone acetyltransferase GCN5 (Saccharomyces cerevisiae S288c) (UniProt Q03330). Briefly: Inhibition of yeast histone acetyltransferase Gcn5-Ada2-Ada3 complex using tetramer and [3H]-acetyl-CoA assessed as acetate incorporation […] by liquid scintillation counting in presence of 1 mM DTT.
Sequence of Histone acetyltransferase GCN5 (Saccharomyces cerevisiae S288c) (Q03330 whole entry): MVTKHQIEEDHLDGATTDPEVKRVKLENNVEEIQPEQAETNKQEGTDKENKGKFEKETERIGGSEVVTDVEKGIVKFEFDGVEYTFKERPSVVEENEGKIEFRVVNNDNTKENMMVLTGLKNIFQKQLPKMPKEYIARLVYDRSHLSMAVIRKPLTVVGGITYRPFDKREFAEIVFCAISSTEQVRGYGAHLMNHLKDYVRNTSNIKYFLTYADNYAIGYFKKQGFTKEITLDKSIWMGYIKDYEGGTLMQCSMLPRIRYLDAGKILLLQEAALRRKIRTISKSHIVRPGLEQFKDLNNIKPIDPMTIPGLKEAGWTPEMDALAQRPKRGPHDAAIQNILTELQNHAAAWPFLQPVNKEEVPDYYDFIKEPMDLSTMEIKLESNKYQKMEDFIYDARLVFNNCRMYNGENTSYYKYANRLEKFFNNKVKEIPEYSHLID
In data set [9] the target is T3, Histone acetyltransferase RTT109 (Saccharomyces cerevisiae (strain ATCC 204508 / S288c) (Baker's yeast)) (UniProt Q07794).
T3 sequence (whole entry): T2 sequence (Q07794 whole entry)
Briefly: Inhibition of Vps75-stimulated recombinant Saccharomyces cerevisiae histone acetyltransferase Rtt109 using [3H]-acetyl-CoA assessed as acetate incorporation […] by liquid scintillation counting in presence of 1 mM DTT.

In data set [10] the target is T4, Histone acetyltransferase p300 (Homo sapiens, UniProt Q09472). Briefly: Inhibition of recombinant histone acetyltransferase p300 (unknown origin) using dH3-H4 tetramer and [3H]-acetyl-CoA assessed as acetate incorporation after 5 mins by liquid scintillation counting in presence of 1 mM DTT.
T4 sequence (Q09472 whole entry): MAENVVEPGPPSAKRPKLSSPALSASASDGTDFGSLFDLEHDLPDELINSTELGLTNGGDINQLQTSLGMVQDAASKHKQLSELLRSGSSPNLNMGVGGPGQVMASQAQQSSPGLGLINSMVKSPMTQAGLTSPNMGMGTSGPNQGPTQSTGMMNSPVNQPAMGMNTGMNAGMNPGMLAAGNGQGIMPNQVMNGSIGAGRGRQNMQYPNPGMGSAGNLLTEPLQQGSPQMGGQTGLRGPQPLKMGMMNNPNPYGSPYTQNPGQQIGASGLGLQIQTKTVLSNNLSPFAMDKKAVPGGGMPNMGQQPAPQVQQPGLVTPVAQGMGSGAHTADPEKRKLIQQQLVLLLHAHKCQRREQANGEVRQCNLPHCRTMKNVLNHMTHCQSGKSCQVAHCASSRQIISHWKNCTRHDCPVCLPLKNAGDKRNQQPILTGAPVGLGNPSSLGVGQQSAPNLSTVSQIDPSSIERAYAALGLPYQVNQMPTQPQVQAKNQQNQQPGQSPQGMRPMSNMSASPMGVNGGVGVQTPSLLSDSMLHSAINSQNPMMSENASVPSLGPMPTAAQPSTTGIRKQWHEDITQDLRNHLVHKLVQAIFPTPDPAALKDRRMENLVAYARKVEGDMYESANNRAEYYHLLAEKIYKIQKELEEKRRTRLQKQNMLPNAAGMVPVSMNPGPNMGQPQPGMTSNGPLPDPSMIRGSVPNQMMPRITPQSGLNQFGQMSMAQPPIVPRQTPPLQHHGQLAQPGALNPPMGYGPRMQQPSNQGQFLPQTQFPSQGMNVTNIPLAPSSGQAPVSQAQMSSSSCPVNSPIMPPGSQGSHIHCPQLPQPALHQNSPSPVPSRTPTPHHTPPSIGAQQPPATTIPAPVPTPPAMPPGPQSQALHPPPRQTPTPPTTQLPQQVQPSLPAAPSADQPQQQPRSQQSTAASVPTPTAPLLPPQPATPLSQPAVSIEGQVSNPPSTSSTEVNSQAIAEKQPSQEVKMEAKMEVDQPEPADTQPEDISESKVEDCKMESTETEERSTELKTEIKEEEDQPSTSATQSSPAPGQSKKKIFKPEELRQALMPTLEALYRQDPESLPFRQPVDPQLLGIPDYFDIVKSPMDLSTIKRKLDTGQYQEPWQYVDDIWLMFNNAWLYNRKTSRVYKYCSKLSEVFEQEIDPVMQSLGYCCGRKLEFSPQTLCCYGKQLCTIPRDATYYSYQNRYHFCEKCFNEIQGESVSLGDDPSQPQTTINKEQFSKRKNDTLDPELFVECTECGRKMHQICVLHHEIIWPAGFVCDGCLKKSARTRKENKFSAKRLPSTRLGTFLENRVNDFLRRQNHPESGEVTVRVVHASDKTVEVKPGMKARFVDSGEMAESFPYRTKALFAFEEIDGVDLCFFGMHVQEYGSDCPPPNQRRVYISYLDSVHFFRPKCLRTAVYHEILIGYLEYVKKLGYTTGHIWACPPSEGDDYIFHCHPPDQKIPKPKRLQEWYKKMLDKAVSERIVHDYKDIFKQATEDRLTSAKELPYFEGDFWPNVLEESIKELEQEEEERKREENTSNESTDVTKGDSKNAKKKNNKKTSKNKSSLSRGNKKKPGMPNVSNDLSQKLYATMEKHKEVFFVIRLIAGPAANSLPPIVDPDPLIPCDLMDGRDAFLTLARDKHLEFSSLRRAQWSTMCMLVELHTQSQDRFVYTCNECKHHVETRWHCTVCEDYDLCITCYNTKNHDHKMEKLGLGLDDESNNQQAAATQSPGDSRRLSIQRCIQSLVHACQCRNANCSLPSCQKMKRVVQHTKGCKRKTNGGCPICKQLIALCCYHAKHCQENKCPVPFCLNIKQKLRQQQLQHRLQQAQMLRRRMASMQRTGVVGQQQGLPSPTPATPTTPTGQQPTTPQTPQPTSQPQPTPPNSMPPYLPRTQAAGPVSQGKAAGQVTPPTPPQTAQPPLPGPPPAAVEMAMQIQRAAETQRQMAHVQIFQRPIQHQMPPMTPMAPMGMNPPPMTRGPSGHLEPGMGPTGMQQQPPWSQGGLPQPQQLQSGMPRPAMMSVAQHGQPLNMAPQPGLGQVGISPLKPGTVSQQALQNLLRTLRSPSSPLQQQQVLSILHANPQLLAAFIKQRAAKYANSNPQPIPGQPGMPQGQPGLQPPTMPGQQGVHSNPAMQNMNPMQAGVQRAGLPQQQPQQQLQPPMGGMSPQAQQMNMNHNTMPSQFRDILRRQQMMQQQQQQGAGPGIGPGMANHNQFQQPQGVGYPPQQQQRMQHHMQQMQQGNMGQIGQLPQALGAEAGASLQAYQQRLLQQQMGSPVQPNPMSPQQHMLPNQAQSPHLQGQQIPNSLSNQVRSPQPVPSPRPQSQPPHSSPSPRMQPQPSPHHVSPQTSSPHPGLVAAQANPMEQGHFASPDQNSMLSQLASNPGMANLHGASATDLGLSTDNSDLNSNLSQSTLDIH
Data set [11] can be described thus: Chemical stability of the compound in HTS buffer assessed as GSH adduct formation by UPLC-MS analysis. Type of data set: physicochemical. The gist of the method:
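Compound (typically 0.5 mM final) incubated in HTS buffer (pH 8.0) for 5, 15 or 30 min, then reduced glutathione added (2 equiv per 1 equiv compound); aliquots analysed by UPLC–MS (BEH C18 column, ELS and 254 nm traces) 5 min after GSH addition, and the same sample re-analysed 15 min later. HTS-like conditions but 5% DMSO, no detergent.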

A short description of data set [12]: Fluorescence quenching in HTS buffer with […] CoA assessed as fluorescence signal reduction at 10 uM after 10 mins. Type of data set: physicochemical.
Data set [13] deals with T1, Lupus La protein (Homo sapiens). Briefly: Induction of thiol reactivity with La protein (unknown origin) using […] assessed as protein reactivity by ALARM NMR. In outline:
as §1

Data set [14] has as its target T4, Histone acetyltransferase p300. Put plainly: Inhibition of recombinant histone acetyltransferase p300 (unknown origin) using dH3-H4 tetramer and [3H]-acetyl-CoA assessed as acetate incorporation […] by liquid scintillation counting. As to conditions: read-out: IC50.
The target of data set [15] is T3, Histone acetyltransferase RTT109 (Saccharomyces cerevisiae (strain ATCC 204508 / S288c) (Baker's yeast)). Put plainly: Inhibition of Vps75-stimulated recombinant Saccharomyces cerevisiae histone acetyltransferase Rtt109 assessed as H3K27 acetylated product at […] after 45 mins by Slot bolt inhibiton assay.
Data set [16] has the same target. Briefly: Inhibition of Vps75-stimulated recombinant Saccharomyces cerevisiae histone acetyltransferase Rtt109 assessed as H3K56 acetylated product at […] after 45 mins by Slot bolt inhibiton assay.

Activity calls are given as the source filed them. Unless noted, the calls are words filed in the database; no cut-off is given here.

Sequence of Histone acetyltransferase GCN5 (Q03330 whole entry): as the sequence (Q03330 whole entry) above

For orientation: IC50 means the concentration needed to halve the response being measured. Take `O=C(O)c1ccc(-n2nnnc2SC2=CS(=O)(=O)c3ccccc32)cc1`: the result in data set [1] was inactive. For the same molecule, the Activity entry in data set [2], in data set [4], in data set [6] and in data set [12] was “Not Active” in each case. The IC50 is 8.8 µM in [3], 15 µM in [5], 11 µM in data set [7] and 7.5 µM in data set [14]. The outcome in data set [8], in data set [9], in data set [10], in data set [13], in data set [15] and in [16] was Active. The Stability entry in data set [11] is recorded as “Unstable”.
